Calls of active or inactive are those of the source. The calls are words filed in the database; no cut-off is given here.
Tests used:
LoVo = experiment: Fold resistance, ratio of IC50 for human doxorubicin-resistant LoVo cells overexpressing P-gp to IC50 for human LoVo cells; format: functional
Outline: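 Fold resistance taken as the ratio of IC50 in the resistant line to IC50 in the parental line, each IC50 from dose-response curves of at least three independent experiments.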

Jurkat [1] = experiment: Induction of apoptosis in human Jurkat cells assessed as multinucleation at 100 uM after 24 to 48 hrs using Giemsa's staining by microscopic analysis; format: functional, cell-based
Outline: (§1)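 Giemsa staining, then light-microscope examination of cell morphology. HeLa and Jurkat cells were exposed to compound for 24 and 48 h. Magnification 60×.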

HeLa [2] = experiment: Induction of apoptosis in human HeLa cells assessed as increase in phospho-gammaH2AX expression at […] after 48 hrs by Western blot analysis; format: functional, cell-based
Outline: (§2)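 HeLa treated for 24 or 48 h; whole-cell lysates run on SDS-PAGE and blotted for phospho-γH2AX (Ser139).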

HT-29 = experiment: Antiproliferative activity against human HT-29 cells assessed as growth inhibition after 72 hrs by MTT assay; format: functional, cell-based; conditions: HT-29, 72 h
HeLa [3] = experiment: Induction of morphological changes in human HeLa cells assessed as appearance of giant interphase with multiple nuclei of different sizes at 10 nM after 24 hrs using phalloidintetramethylrhodamine B isothiocyanate staining by microscopy; format: functional, cell-based
Outline: (§3)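 HeLa cells were incubated with compound for 24 h. F-actin was stained with a phalloidin–tetramethylrhodamine B isothiocyanate conjugate and nuclei were counterstained with DAPI. Cells were then examined by fluorescence microscopy.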

HeLa [4] = experiment: Induction of apoptosis in human HeLa cells assessed as reduction in p53 expression at […] after 24 hrs by Western blot analysis; format: functional, cell-based
Outline: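 Western blot of HeLa whole-cell lysates, separated by SDS-PAGE and probed with antibodies to p-γH2AX Ser139, p53 and p21waf/cip1. Cells were treated at the indicated concentrations for 24 or 48 h.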

HeLa [5] = experiment: Cell cycle arrest in human HeLa cells assessed as increase of cell population at G2/M phase after 24 hrs using propidium iodide staining by flow cytometry; format: functional, cell-based
[6] = Antiproliferative activity against human taxol-resistant A549-T12 cells assessed as growth inhibition after 72 hrs by MTT assay; format: functional, cell-based; conditions: A549, 72 h
A549 = experiment: Antiproliferative activity against human A549 cells assessed as growth inhibition after 72 hrs by MTT assay; format: functional, cell-based; conditions: A549, 72 h
Jurkat [7] = experiment: Antiproliferative activity against human Jurkat cells assessed as growth inhibition after 72 hrs by MTT assay; format: functional, cell-based
HeLa [8] = experiment: Induction of morphological changes in human HeLa cells assessed as effect on arrangement and amount of F-actin at 100 nM after 24 hrs using phalloidintetramethylrhodamine B isothiocyanate staining by microscopy; format: functional, cell-based; outline: as §3
HeLa [9] = experiment: Induction of apoptosis in human HeLa cells assessed as increase in phospho-gammaH2AX expression at […] after 24 hrs by Western blot analysis; format: functional, cell-based; outline: as §2
HeLa [10] = experiment: Induction of morphological changes in human HeLa cells assessed as appearance of giant interphase with multiple nuclei of different sizes at 100 nM after 24 hrs using phalloidintetramethylrhodamine B isothiocyanate staining by microscopy; format: functional, cell-based; outline: as §3
HeLa [11] = experiment: Induction of apoptosis in human HeLa cells assessed activation of caspase 9 at […] after 24 hrs by Western blot analysis; format: functional, cell-based
Outline: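 Treated HeLa whole-cell lysates separated by SDS-PAGE and immunoblotted for PARP cleavage, Bcl-2, Bax, pro-caspase-9 and pro-caspase-2.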

Jurkat [12] = experiment: Induction of apoptosis in human Jurkat cells assessed as DNA condensation at 100 uM after 24 to 48 hrs using Giemsa's staining by microscopic analysis; format: functional, cell-based; outline: as §1
HeLa [13] = experiment: Induction of morphological changes in human HeLa cells assessed as effect on arrangement and amount of F-actin at 10 nM after 24 hrs using phalloidintetramethylrhodamine B isothiocyanate staining by microscopy; format: functional, cell-based; outline: as §3
[14] = Antiproliferative activity against human vinblastine-resistant CEM/VBL100 cells overexpressing P-gp assessed as growth inhibition after 72 hrs by MTT assay; format: functional, cell-based; conditions: CEM/VBL100, 72 h
HeLa [15] = experiment: Induction of apoptosis in human HeLa cells assessed as increase in annexin-V positive cells after 24 hrs by annexin-V-FITC and propidium iodide staining based flow cytometry; format: functional, cell-based
Outline: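 Biparametric flow cytometry after annexin-V immunolabelling plus propidium iodide, separating live, early apoptotic, late apoptotic and necrotic cells; HeLa incubated for 24 or 48 h.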

With `CCOc1ccc(-c2sc(N)nc2-c2cc(OC)c(OC)c(OC)c2)cc1` the “Ratio IC50” value (LoVo) was 0.9, the Activity (Jurkat [1]) was “Active” and the Activity (HeLa [2]) was “Active”. For the same compound, the IC50 (HT-29) was 38200 pM, the Activity (HeLa [3]) was “Active” and the Activity (HeLa [4]) was “inactive”. For the same compound, the Activity (HeLa [5]) was “Dose-dependent effect”, the IC50 [6] was 200 pM and the IC50 (A549) was 90 pM. For the same compound, the IC50 (Jurkat [7]) was 140 pM, the Activity (HeLa [8]) was “Active” and the Activity (HeLa [9]) was “Active”. The Activity (HeLa [10]) was “Active”, the Activity (HeLa [11]) was “inactive” and the Activity (Jurkat [12]) was “Active”. The Activity (HeLa [13]) was “Active”, the IC50 [14] was 800 pM and the Activity (HeLa [15]) was “Dose-dependent effect”.
